# In ChEMBL document CHEMBL1126902, “Synthesis, chemical reactivity, and antitumor evaluation of congeners of carmethizole hydrochloride, an experimental "acylated vinylogous carbinolamine" tumor inhibitor” (J Med Chem, 1993):
# Experiments:
# A549 = test: Concentration required to inhibit tumor growth in A549, human lung carcinoma (NSCLC) cell line; format: functional, cell-based
# Method in brief: (§1)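 Cells grown in RPMI 1640 with 5% fetal calf serum, 5% NuSerum IV and 20 mM HEPES, seeded and allowed to adhere overnight. Compound dissolved in RPMI-1640 plus HEPES and tested over a 5 log range (10 concentrations) for 72 h. Read-out by sulforhodamine B assay. Median-effect dose derived by nonlinear regression of the concentration-effect curve.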
# HT-29 = test: Concentration required to inhibit tumor growth in HT29, human colon adenocarcinoma cell line; format: functional, cell-based; settings: Homo sapiens, HT-29; method in brief: as §1
# [1] = Concentration required to inhibit tumor growth in […], human breast adenocarcinoma cell line; format: functional; method in brief: as §1
# [2] = Concentration required to inhibit tumor growth in PSN-1, human pancreatic carcinoma cell line; format: functional
# Method in brief: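 PSN-1 pancreatic carcinoma cells exposed to compound dissolved in RPMI-1640 plus HEPES at its maximum soluble concentration for 72 h. Read-out by sulforhodamine B colorimetric assay.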
# L1210 (Mus musculus) = test: Concentration required to inhibit tumor growth in L1210, murine lymphocytic leukemia cell line
# [3] = Percent increase in life span of dying mice tested in vivo at 47 mg/kg against ip implanted LOX amelanotic melanoma in mice (60-day survivors); format: functional; settings: Mus musculus, 1440 h, route intraperitoneal
# Method in brief: (§2)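 Female CD2F1 mice implanted ip with ascitic fluid carrying ca. 1.7×10^6 LOX amelanotic melanoma cells. Drug given ip on days 1, 5 and 9, starting 24 h after implant, dosed by exact body weight; solutions or suspensions made fresh daily. %ILS is from the median day of death of dying mice versus controls, excluding 60-day survivors.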
# [4] = Percent increase in life span of dying mice tested in vivo at 94 mg/kg against ip implanted LOX amelanotic melanoma in mice (60-day survivors); format: functional; settings: Mus musculus, 1440 h, route intraperitoneal
# Method in brief: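 Nude CD2F1 female mice were implanted ip with ascitic fluid containing ca. 1.7×10^6 LOX amelanotic melanoma cells. Drug was given ip on days 1, 5 and 9, starting 24 h after implantation, and dosed by exact body weight. Solutions or suspensions were made fresh daily in saline plus Tween 80. %ILS was calculated from the median day of death of dying mice versus controls, excluding 60-day survivors.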
# [5] = Change in tumor cell population in ip implanted LOX amelanotic melanoma in mice after administration of compound at 94 mg/kg; format: functional, Mus musculus; settings: route intraperitoneal
# Method in brief: (§3)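 Female CD2F1 mice were implanted ip with ascitic fluid holding ca. 1.7×10^6 LOX cells. Dosing was ip on days 1, 5 and 9, starting 24 h after implantation, by exact body weight, as a solution or suspension in saline plus Tween 80, freshly prepared daily. KE is the net log change in viable tumor cells from start to end of treatment. Bracketed KE assumes Poisson survival, with 60-day survivors tumor-free.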
# [6] = Change in tumor cell population in ip implanted LOX amelanotic melanoma in mice after administration of compound at 188 mg/kg; format: functional, Mus musculus; settings: route intraperitoneal; method in brief: as §3
# [7] = Change in tumor cell population in ip implanted LOX amelanotic melanoma in mice after administration of compound at 23.5 mg/kg; format: functional, Mus musculus; settings: route intraperitoneal; method in brief: as §3
# [8] = Change in tumor cell population in ip implanted LOX amelanotic melanoma in mice after administration of compound at 47 mg/kg; format: functional, Mus musculus; settings: route intraperitoneal; method in brief: as §3
# [9] = Percent increase in life span of dying mice tested in vivo at 23.5 mg/kg against ip implanted LOX amelanotic melanoma in mice (60-day survivors); format: functional; settings: Mus musculus, 1440 h, route intraperitoneal; method in brief: as §2
# [10] = Percent increase in life span of dying mice tested in vivo at 188 mg/kg against ip implanted LOX amelanotic melanoma in mice (60-day survivors); format: functional; settings: Mus musculus, 1440 h, route intraperitoneal; method in brief: as §2
# P388 [11] = test: Change in tumor cell population in ip implanted P388 Leukemia in mice after administration of compound at 23.5 mg/kg; format: functional, Mus musculus; settings: route intraperitoneal
# Method in brief: (§4)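 Female Portage-CD2F1 mice were inoculated ip with ascitic fluid holding ca. 5.2×10^6 P388 cells. Dosing was ip on days 1-5, starting 24 h after inoculation, by average body weight, as a solution or suspension in saline plus Tween 80. KE is the net log change in viable tumor cell population from start to end of the treatment period.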
# P388 [12] = test: Change in tumor cell population in ip implanted P388 Leukemia in mice after administration of compound at 47 mg/kg; format: functional, Mus musculus; settings: route intraperitoneal
# Method in brief: (§5)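 P388 leukemia: ascitic fluid with ca. 5.2×10^6 cells inoculated ip into Portage-CD₂F₁ female mice. Drug given ip on days 1-5, starting 24 h after inoculation, dosed by average body weight. Vehicle was saline plus Tween 80, as a solution or suspension. KE = net log change in viable tumor cells from start to end of treatment.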
# P388 [13] = test: Change in tumor cell population in ip implanted P388 Leukemia in mice after administration of compound at 94 mg/kg; format: functional, Mus musculus; settings: route intraperitoneal; method in brief: as §5
# P388 [14] = test: Percent increase in life span of dying mice tested in vivo at 23.5 mg/kg against ip implanted P388 Leukemia in mice; format: functional; settings: Mus musculus, route intraperitoneal
# Method in brief: (§6)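 Portage-CD2F1 female mice inoculated ip with ascitic fluid carrying ca. 5.2×10^6 P388 leukemia cells. Drug given ip daily on days 1-5, starting 24 h after inoculation, dosed by average body weight. %ILS is from the median day of death of dying mice versus controls.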
# P388 [15] = test: Percent increase in life span of dying mice tested in vivo at 47 mg/kg against ip implanted P388 Leukemia in mice; format: functional; settings: Mus musculus, route intraperitoneal; method in brief: as §6
# P388 [16] = test: Percent increase in life span of dying mice tested in vivo at 94 mg/kg against ip implanted P388 Leukemia in mice; format: functional; settings: Mus musculus, route intraperitoneal
# Method in brief: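 Portage-CD2F1 female mice were inoculated ip with ascitic fluid containing ca. 5.2×10^6 P388 leukemia cells. Drug was given ip daily on days 1-5, starting 24 h after inoculation, and dosed by average body weight. %ILS was calculated from the median day of death of dying mice versus controls.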
# P388 [17] = test: Change in tumor cell population in ip implanted P388 Leukemia in mice after administration of compound at 11.8 mg/kg; format: functional, Mus musculus; settings: route intraperitoneal; method in brief: as §4
# P388 [18] = test: Percent increase in life span of dying mice tested in vivo at 11.8 mg/kg against ip implanted P388 Leukemia in mice; format: functional; settings: Mus musculus, route intraperitoneal; method in brief: as §6
smiles,measurement,setting,value
CNC(=O)OCc1nc2n(c1COC(=O)NC)CCS2,IC50,A549,190 µM
same,IC50,HT-29,108 µM
same,IC50,[1],147 µM
same,IC50,[2],118 µM
same,IC50,L1210 (Mus musculus),11 µM
CNC(=O)OCc1nc(Sc2ccccc2)n(C)c1COC(=O)NC,IC50,A549,> 100 µM
same,IC50,HT-29,> 100 µM
same,IC50,[1],> 100 µM
same,IC50,[2],> 100 µM
same,IC50,L1210 (Mus musculus),> 100 µM
CNC(=O)OCc1nc2n(c1COC(=O)NC)CCCS2,IC50,A549,> 1000 µM
same,IC50,HT-29,> 1000 µM
same,IC50,[1],> 1000 µM
same,IC50,[2],> 650 µM
same,IC50,L1210 (Mus musculus),> 100 µM
CNC(=O)OCc1nc(SC(C)C)n(C)c1COC(=O)NC,ILS at 47 mg/kg,[3],24%
same,ILS at 94 mg/kg,[4],28%
same,KE,[5],0.6
same,KE,[6],-0.2
same,KE,[7],1.3
same,KE,[8],0.7
same,ILS at 23.5 mg/kg,[9],13%
same,ILS at 188 mg/kg,[10],45%
same,KE,P388 [11],1
same,KE,P388 [12],0.9
same,KE,P388 [13],-1.5
same,ILS at 23.5 mg/kg,P388 [14],25%
same,ILS at 47 mg/kg,P388 [15],27%
same,ILS at 94 mg/kg,P388 [16],59%
same,KE,P388 [17],0.6
same,ILS at 11.8 mg/kg,P388 [18],31%
